Measurements from different studies.
Lines come from different studies, so protocols differ.

Compound	species	medium	route	dose	setting	measurement	value
Cc1cc(C)nc(Nc2ncc(C(=O)NCCc3c(C)[nH]c4ccccc34)cn2)c1	C57BL/6 mouse	plasma	intraperitoneal	4.4 mg/kg		AUC(0-inf)	155 ng·h/mL
CN1CCCCC1Cn1cc(C(=O)c2cc([N+](=O)[O-])ccc2I)c2ccccc21 (racemic)	mouse	plasma	oral	25 mg/kg		AUC	1230 ng·h/mL
C[C@]12CC[C@H](n3ccnc3)CC1=CC[C@@H]1[C@@H]2CC[C@]2(C)C(n3cnc4ccccc43)=CC[C@@H]12.Cl	male CD-1 mouse	plasma	oral	10 mg/kg		AUC(0-t)	22600 ng·h/mL
CCN(CC)CCCC[C@H](NC(=O)[C@H](CC(C)C)NC(=O)[C@H](C)NC(=O)[C@H](Cc1ccccc1)NC(=O)c1ccc(C(C)(C)C)cc1)C(=O)N[C@@H](CO)C(=O)OC	male Swiss mouse	blood	intravenous	3 mg/kg		AUC(0-t)	1890 ng·h/mL
CN[C@H](CC(C)C)C(=O)N[C@H]1C(=O)N[C@@H](CC(N)=O)C(=O)N[C@H]2C(=O)NC3C(=O)N[C@H](C(=O)N[C@H](C(=O)NCCC[N+](C)(C)C)c4cc(O)cc(O)c4-c4cc3ccc4O)[C@H](O)c3ccc(c(Cl)c3)Oc3cc2cc(c3OC2OC(CO)C(O)[C@H](O)[C@@H]2O[C@H]2CC(C)(NCc3ccc(-c4ccc(Cl)cc4)cc3)[C@H](O)[C@H](C)O2)Oc2ccc(cc2Cl)[C@H]1O (some centres unmarked)	mouse	plasma	intravenous	10 mg/kg		AUC	81100 ng·h/mL
NCC(=O)Nc1ccc(-n2nc(C(F)(F)F)cc2-c2ccc3c(ccc4ccccc43)c2)cc1	mouse	plasma	oral	80 mg/kg	single dose	AUC(0-t)	41400 ng·h/mL
CCC[C@@](N)(CO)CCc1ccc(OCCCCCC(C)C)cc1	mouse	plasma	intraperitoneal	10 mg/kg		AUC(0-t)	1.06 µM·h
C[C@]12CC[C@H](O)CC1=CC[C@@H]1[C@@H]2CC[C@]2(C)C(n3cnc4ccccc43)=CC[C@@H]12.Cl	mouse	plasma	intravenous	1 mg/kg		AUC(0-t)	44.3 ng·h/mL
